MC4R ag barr = agonists of human melanocortin 4 receptor (MC4R) beta-arrestin | activation, % at 8.9 µM | U2OS MC4R beta-arrestin complementation, luminescence; percent of melanotan II response, DMSO zero | 0.98% of 360,000 active | AID 540308 | P32245;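 active = activation above a per-plate cutoff, the mean activation of sample wells on that plate plus 3 SD, cut at about 8% in these data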
m5-HT2A agonist = activates the mouse 5-HT2A serotonin receptor | P35363 | CHO-K1 mHTR2A beta-arrestin complementation, luminescence; percent of 30 µM serotonin response | activation, % at 7.6 µM | 0.66% of 360,000 active;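 active = activation above a run cutoff, the mean activation of all tested compounds plus 3 SD, cut at about 14% in these data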;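 note: 0% = plate median of compound wells and 100% = 30 µM serotonin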
Target sequence (P35363 whole entry, looked up): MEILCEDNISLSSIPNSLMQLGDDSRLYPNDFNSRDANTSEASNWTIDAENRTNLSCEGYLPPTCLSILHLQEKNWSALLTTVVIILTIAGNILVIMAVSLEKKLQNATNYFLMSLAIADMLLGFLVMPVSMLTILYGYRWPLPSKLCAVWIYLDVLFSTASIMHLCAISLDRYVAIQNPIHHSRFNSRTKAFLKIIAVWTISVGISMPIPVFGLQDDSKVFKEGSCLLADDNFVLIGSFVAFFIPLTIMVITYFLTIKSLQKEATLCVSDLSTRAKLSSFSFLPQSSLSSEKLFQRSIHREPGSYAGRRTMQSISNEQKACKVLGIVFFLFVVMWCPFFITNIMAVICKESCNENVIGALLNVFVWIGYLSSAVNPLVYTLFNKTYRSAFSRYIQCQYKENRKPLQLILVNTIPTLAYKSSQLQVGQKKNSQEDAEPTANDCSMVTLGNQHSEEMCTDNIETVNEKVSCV
GAA850 FXN act = frataxin GAA850 promoter activation; HEK293 lucGAA850 FXN promoter luciferase reporter, 24 h; percent of 10 µM SAHA response; activation, % at 6 µM; 0.56% of 360,000 active;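 active = activation above the average of all compounds screened plus 3 SD, cutoff fixed separately per campaign, cut at about 7.5% in these data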;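 note: 0% = DMSO wells and 100% = 10 µM SAHA wells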
AHR act = human AHR activation | P35869 | AHR-responsive luciferase reporter cells, luminescence | activation, % at 5 µM | 2.5% of 320,000 active; in the data active = activation above about 47%;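 note: 0% = vehicle wells and 100% = reference agonist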
MC4R antagonist = blocks human MC4R cAMP signaling. MC4R-expressing cells, MTII-stimulated cAMP, LANCE TR-FRET. 0.48% of 360,000 active. inhibition, % at 6.5 µM. P32245. AID 540295;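 active = inhibition above its plate's cutoff, the mean of tested wells on that plate plus 3 SD, cut at about 29% in these data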;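 note: 0% = Melanotan II alone and 100% = Melanotan II plus saturating MCL0020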
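material = U2OS cells stably expressing human melanocortin 4 receptor (MC4R) | also added = Melanotan II challenge | dosing = single nominal compound dose of 6.5 µM | detection = TR-FRET with Eu-cAMP and labeled anti-cAMP, 671 nm | replication = singlicate | timing = compound 30 min, challenge 1 h, detection 1 h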
Starred values were filed as active, the others as inactive; / = no result given. A selection: hits, their analogues and other compounds. The true share with any hit is near 4.7%.

SMILES	MC4R ag barr	m5-HT2A agonist	GAA850 FXN act	AHR act	MC4R antagonist
CCCCN(C)C(=O)CCCc1c[nH]c2ccccc12	-1	3	2	-1	3
O=C(NNS(=O)(=O)c1ccccc1)c1ccccc1-n1cccc1	-1	0	1	-1	-1
Cc1cc(C)cc(NC(=S)N2CCC(c3nc4ccccc4s3)CC2)c1	8.5*	6	1	-2	-4
CCc1ccc2oc(-c3cc(N)ccc3Cl)nc2c1	1	-1	4	49*	0
C[C@H](CO)N1C[C@H](C)[C@@H](CN(C)C(=O)C2CCCCC2)OCc2cn(nn2)CCCC1=O	0	0	-1	/	0
CCc1nc(Nc2ccc(F)cc2)c2oc3ccccc3c2n1	2	0	1	24	8
O=C(O)c1ccccc1OC(C(=O)Nc1cc(Cl)cc(Cl)c1)c1ccccc1 (centres undefined)	9.3*	3	0	12	2
CCCc1cc(=O)oc2cc3occ(C)c3cc12	-1	1	-2	47*	-4
Cc1ccc(/C=N/c2sc3c(c2C#N)CCC3)s1	0	0	1	5	-2
O=C(Nc1cccc(C(F)(F)F)c1)c1cccnc1	-1	-3	-1	56*	3
COc1cc(/C=C2/C(=N)N3C=CSC3=NC2=O)ccc1OCCCOc1cc(C)ccc1C	31*	-2	0	13	9
Cc1cccc(Nc2nnc(-c3ccc(N4CCOCC4)c([N+](=O)[O-])c3)c3ccccc23)c1	-3	1	-1	0	19
C[C@@]12C(=O)N(c3cccc(F)c3)C(=O)N1[C@H](c1ccc(F)cc1)[C@@H]1C(=O)N(C3CCCCC3)C(=O)[C@@H]12	1	-1	14*	10	4
CC(C)C[C@H]1CN(CCCC[C@H]2CNC(=O)C(=O)N2CC2CCCCC2)C(=O)C(=O)N1CCc1ccccc1	/	-1	/	/	/
O=C(NC1CCCC1)C(C1CC1)n1c(-c2ccccn2)nc2ccccc21 (centres undefined)	/	4	/	/	/
CCN(CC)C(=O)c1[nH]cnc1C(=O)Nc1ccc(OC)cc1	-1	3	1	65*	-2
O=c1c(-c2ccco2)[n+]([O-])c2ccccc2n1OCc1ccccc1	1	2	1	61*	10
c1cncc(N=c2scc(-c3cccc4ccccc34)n2CCCn2ccnc2)c1	0	-2	1	56*	1
CN(C)c1ccc(N2C(=O)CSC2=S)cc1	-1	0	-1	52*	-2
O=C1C=CC(=O)c2c(O)c(N3CCN(CCO)CC3)c(Cl)c(O)c21	-2	8	1	/	-21
CC(C)Nc1nc(NCCOc2ccccc2)c2sccc2n1	0	-3	2	/	4
Cc1cc(C)cc(NC(=S)NC(=O)C2CC2)c1	-2	13	1	58*	-5
O=C(N/N=C/c1cccc(O)c1)c1cc(-c2ccc3c(c2)OCO3)n[nH]1	0	-2	1	117*	26
COc1ccc(CNC(=O)COC(=O)c2ccc(OCC3CCCO3)cc2)cc1 (centres undefined)	-2	-6	1	-1	-15
CCCCCCN1C[C@H](O)[C@@H](n2cc(C3CC3)nn2)C[C@@H]1c1ccc(OC)cc1	7	1	-2	/	2
SMILES	MC4R ag barr	m5-HT2A agonist	GAA850 FXN act	AHR act	MC4R antagonist
Cc1cc(C)nc(N2CCCC(C(=O)Nc3ccc4c(c3)OCO4)C2)n1 (centres undefined)	0	0	0	49*	7
O=C(Cc1nnc(NC(=O)c2ccccc2)s1)N/N=C/c1ccc(O)cc1	1	-2	0	16	9
[O-]C(=C(C(=S)Nc1cccc2ccccc12)[n+]1cccc(CO)c1)c1ccc(Cl)s1	-3	3	1	/	5
CCCOc1ccccc1OCC(=O)Nc1cccc(S(=O)(=O)NC2=NCCC2)c1	-2	-1	2	/	-4
Cc1nc(C)c(-c2csc(Nc3cccnc3)n2)s1	-1	1	3	94*	0
COc1ncnc2c1ncn2CCCNCCCN1CCCC1=O	-1	-1	0	/	4
CCC(C)c1ccc(NC(=O)NCc2cccnc2)cc1 (centres undefined)	1	-3	-1	41	12
COc1ccc(C(=O)NCC(c2ccccc2)c2ccccc2)cc1S(=O)(=O)N1CCOCC1	-1	-7	1	/	9
CCc1cc(/C(Cc2ccccn2)=N\Nc2ccccc2)c(O)cc1O	0	5	2	77*	6
COc1cccc(-c2c(C(=O)N/N=C(\C)c3cccnc3)nnn2-c2nonc2N)c1	-4	-8	2	62*	-1
CC(/C=N/NC(=O)c1cc(-c2ccc(C)o2)[nH]n1)=C\c1ccccc1	9.2*	7	0	22	2
O=[N+]([O-])c1ccc(Nc2nc(N/N=C\c3ccc4c(c3)OCO4)nc(N3CCCCC3)n2)cc1	-3	-4	-3	71*	7
CCOC(=O)C1=CCC(c2cccn2C(=O)OC(C)(C)C)N(S(=O)(=O)c2ccc(C)cc2)C1 (centres undefined)	/	-3	/	/	/
O=C(CO/N=C1\CCCc2nonc21)Nc1ccc(Br)cc1	-2	0	2	78*	1
CCOc1ccccc1NC(=O)c1c(Br)cnn1C	1	-1	2	59*	6
Cc1cccc(C)c1NC(=O)C(c1ccc(C(F)(F)F)cc1)n1c(=O)c(-c2cc3ccccc3[nH]2)nc2ccccc21 (centres undefined)	/	2	/	/	/
Cc1c(C)n(CCc2ccccc2)c2ncnc(NCCCO)c12	-2	3	3	51*	6
CC(Oc1ccccc1)C(=O)Nc1nc(-c2ccncc2)cs1 (centres undefined)	-2	-2	1	47*	17
CCOC(=O)c1c(NC(=O)COC)sc(C)c1C	0	1	0	-1	3
Cc1cccc(NC(=O)CSCC(=O)N=c2sccn2C)c1	1	0	3	13	10
COC(=O)c1cc(C)nc(Nc2nc(C(N)Cc3ccc(Cl)cc3)cs2)n1 (centres undefined)	3	3	-1	/	-6
O=C(Nc1cc(Cl)cc(Cl)c1)c1ccc(Cn2c(=O)[nH]c3ccsc3c2=O)cc1	20*	-4	0	-4	7
CCn1nnc2cc(C(=O)Nc3cc(Cl)ccc3C)ccc21	-1	-3	2	-4	9
COc1ccc(N=NC2C(=O)N(c3ccccc3)N=C2C)cc1 (centres undefined)	1	1	0	51*	8
CCN(CC)CCn1c(=O)n(-c2ccc(Cl)cc2)c(=O)c2c3c(sc21)CN(C)CC3	-3	0	0	90*	16

Bioassay records as filed in PubChem.
